Here are results for eight compounds from ChEMBL document CHEMBL1157466, “Antifouling activity of meroditerpenoids from the marine brown alga Halidrys siliquosa” (J Nat Prod, 2008).

Values after ≈ are worked out from the molar mass of the structure shown. Where only a bound is given, the exact number is not on record here.

In data set [1] the test system is Cobetia marina. The data set can be described thus: Antibacterial activity against Cobetia marina ATCC 25374 after 24 hrs by microtiter broth dilution method. It is filed as functional. The essentials:
(§1)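 Marine bacteria at 2×10^8 cells/mL incubated with compound (0.5, 1, 2.5, 5, 10, 25, 50, 100 µg/mL) in Mueller Hinton broth supplemented with NaCl (15 g/L), 25 °C, 24 h, 96-well format. Six replicates per treatment alongside a seawater control. MIC read against the seawater control by microtiter broth dilution.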

The subject of data set [2] is Marinobacterium stanieri. The data set can be described thus: Antibacterial activity against Marinobacterium stanieri ATCC 27130 after 24 hrs by microtiter broth dilution method. The data set is classed as functional. The essentials: as §1
For data set [3], the system named is Aliivibrio fischeri. Briefly: Antibacterial activity against Vibrio fischeri ATCC 7744 after 24 hrs by microtiter broth dilution method. It is filed as functional. Put shortly: as §1
Data set [4] relates to Pseudoalteromonas haloplanktis. Briefly: Antibacterial activity against Pseudoalteromonas haloplanktis after 24 hrs by microtiter broth dilution method. It is filed as functional. Put shortly:
as §1

For data set [5], the system named is Amphibalanus amphitrite. The data set can be described thus: Antifouling activity in Balanus amphitrite assessed as inhibition of cyprid larvae settlement after 24 hrs. The data set is classed as functional, organism-based. Put shortly:
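Cyprids obtained by filtration 4 days after larval release from field-collected adults. 10–15 cyprids per well in 2 mL seawater containing compound at 0.5–100 µg/mL (0.5, 1, 2.5, 5, 10, 25, 50, 100). Kept in darkness at 28 °C for 24 h, six replicates. Larvae scored as dead, settled or swimming under a dissecting microscope. EC50 calculated as 50% settlement inhibition relative to the seawater control.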

A short description of data set [6]: Toxicity against Balanus amphitrite stage 2 nauplii after 24 hrs. The data set is classed as organism-based. Conditions: amphibalanus amphitrite, in vivo. Put shortly:
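Ten to fifteen stage-II barnacle nauplii per well in 2 mL solution; compounds at 0.5, 1, 2.5, 5, 10, 25, 50 and 100 µg/mL; six replicates per treatment and control. Swimming and dead nauplii counted after 24 h exposure; LC50 is the concentration giving 50% mortality relative to control, derived from the dose-response data.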

Where [7] appears, read: Amphibalanus amphitrite, 24 h, read-out: EC50.
The mark [8] stands for this setting: Cobetia marina, ATCC 25374, 24 h, read-out: MIC.
[9] abbreviates: Marinobacterium stanieri, ATCC 27130, 24 h, read-out: MIC.
[10] abbreviates: Aliivibrio fischeri, ATCC 7744, 24 h, read-out: MIC.
Where [11] appears, read: Pseudoalteromonas haloplanktis, 24 h, read-out: MIC.

On to `COc1cc(C)c(O)c(C/C=C(\C)CC(=O)/C=C(\C)CCCC(C)C(=O)C(O)C=C(C)C)c1` (stereo in doubt; 4), for which the minimal inhibitory concentration (MIC) in data set [1], in data set [2], in data set [3] and in data set [4] was greater than 100 µg/mL throughout. In addition, in data set [5] (setting [7]), the EC50 was greater than 100 µg/mL.

Take `COc1cc(C)c(O)c(C/C=C(\C)CC(=O)/C=C(\C)CCCC(C)C(O)C(=O)C=C(C)C)c1` (stereo in doubt; 8): the MIC is 10 µg/mL (≈ 21.9 µM) in data set [1], 10 µg/mL (≈ 21.9 µM) in data set [2], 25 µg/mL (≈ 54.7 µM) in data set [3] and 10 µg/mL (≈ 21.9 µM) in data set [4]. Also, the EC50 in data set [5] was greater than 100 µg/mL. The compound further came in with an LC50 at 24 h in data set [6] greater than 100 µg/mL.

For `COc1cc(C)c(O)c(C/C=C(\C)CC(=O)/C=C(/C)CCCC(C)C(O)C(=O)C=C(C)C)c1` (stereo not given), the MIC in data set [1] (setting [8]), in data set [2] (setting [9]), in data set [3] (setting [10]) and in data set [4] (setting [11]) was greater than 100 µg/mL throughout. Also, the EC50 in data set [5] (setting [7]) was greater than 100 µg/mL. This compound showed an LC50 at 24 h in data set [6] greater than 100 µg/mL.

Consider `COc1cc(C)c(O)c(C/C=C(\C)CC(O)/C=C(\C)CCCC(C)C(=O)C(O)C=C(C)C)c1` (stereo not given), for which the MIC is 1 µg/mL (≈ 2.18 µM) in data set [1] (setting [8]), 1 µg/mL (≈ 2.18 µM) in data set [2] (setting [9]), 0.5 µg/mL (≈ 1.09 µM) in data set [3] (setting [10]) and 1 µg/mL (≈ 2.18 µM) in data set [4] (setting [11]). In data set [5] (setting [7]), the concentration giving a half-maximal response (EC50) is 5 µg/mL (≈ 10.9 µM). Besides, the 50% lethal concentration (LC50) at 24 h in data set [6] was determined as 10 µg/mL (≈ 21.8 µM).

With `COc1cc(C)c2c(c1)C=CC(C)(CC(=O)/C=C(\C)CCCC(C)[C@@H](O)C(=O)C=C(C)C)O2` (stereo not given in full), the MIC in data set [1] (setting [8]), in data set [2] (setting [9]), in data set [3] (setting [10]) and in data set [4] (setting [11]) was greater than 100 µg/mL throughout. Also, in data set [5] (setting [7]), the EC50 was greater than 100 µg/mL. Further, in data set [6], the LC50 at 24 h was greater than 100 µg/mL.

In the case of `COc1cc(C)c(O)c(C/C=C(\C)CC(=O)/C=C(\C)CCCC(C)C(=O)C(O)C=C(C)C)c1` (stereo in doubt; 3), the MIC in data set [1] was determined as 5 µg/mL (≈ 10.9 µM); in data set [2], 5 µg/mL (≈ 10.9 µM); in data set [3], 5 µg/mL (≈ 10.9 µM); in data set [4], 10 µg/mL (≈ 21.9 µM). In data set [6], this compound had an LC50 at 24 h greater than 100 µg/mL.

Consider `COc1cc(C)c(O)c(C/C=C(\C)CC(=O)/C=C(\C)CCCC(C)C(O)C(=O)C=C(C)C)c1` (stereo in doubt; 9), for which the MIC was determined as 2.5 µg/mL (≈ 5.47 µM) in data set [1], 1 µg/mL (≈ 2.19 µM) in data set [2], 2.5 µg/mL (≈ 5.47 µM) in data set [3] and 1 µg/mL (≈ 2.19 µM) in data set [4]. In addition, in data set [5], the EC50 was 4 µg/mL (≈ 8.76 µM).

In the case of `COc1cc(C)c(O)c(C/C=C(\C)CC(=O)/C=C(/C)CCCC(C)C(=O)C(O)C=C(C)C)c1` (stereo not given), the MIC in data set [1] (setting [8]) is 0.5 µg/mL (≈ 1.09 µM); in data set [2] (setting [9]), 1 µg/mL (≈ 2.19 µM); in data set [3] (setting [10]), 0.5 µg/mL (≈ 1.09 µM); in data set [4] (setting [11]), 1 µg/mL (≈ 2.19 µM). Besides, the 50% effective concentration (EC50) in data set [5] (setting [7]) was 1 µg/mL (≈ 2.19 µM). The 50% lethal concentration (LC50) at 24 h in data set [6] was 5 µg/mL (≈ 10.9 µM).
